Test results taken from ChEMBL document CHEMBL3616436, “Synthesis, cytotoxicity and antimicrobial activity of thiourea derivatives incorporating 3-(trifluoromethyl)phenyl moiety” (Eur J Med Chem, 2015).
≈ marks a conversion by molar mass, not a printed value. Calls of active or inactive are those of the source. The rule behind the calls is not given here.

What was measured:
Human alphaherpesvirus 1 = assay: Antiviral activity against Human herpesvirus 1 KOS ATCC VR-1493 infected in African green monkey Vero 76 cells assessed as reduction of virus-plaque formation after 3 days by crystal violet staining; format: functional, organism-based; details: Human alphaherpesvirus 1, KOS ATCC VR1493, Vero, 72 h
Outline: (§1)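 Plaque reduction: Vero-76 at 2x10^5 cells/well grown to confluent monolayers, infected 2 h at 50–100 PFU/well; after removing unadsorbed virus, overlay of D-MEM, 1% inactivated FBS, 0.75% methylcellulose with or without serial compound dilutions; 3 days at 37°C, fixed and stained with crystal violet in 50% ethanol, plaques counted; EC50 by linear regression.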

[1] = test system: Staphylococcus epidermidis; assay: Antimicrobial activity against Staphylococcus epidermidis ATCC 35984 after 18 hrs by twofold serial microdilution method; format: functional; details: ATCC 35984, 18 h
Bacillus subtilis = assay: Antimicrobial activity against Bacillus subtilis ATCC 6633 at 400 ug after 18 hrs by disc-diffusion method; format: functional; details: ATCC 6633, 18 h, read-out: IZ
Outline: (§2)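 Disc diffusion on Mueller-Hinton II agar per CLSI; 9 mm paper discs loaded with 400 µg compound from DMSO solution, dried, placed on agar; growth inhibition zone diameter read after 18 h at 35°C.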

Enterococcus hirae = assay: Antimicrobial activity against Enterococcus hirae ATCC 10541 at 400 ug after 18 hrs by disc-diffusion method; format: functional; outline: as §2
Micrococcus luteus [2] = assay: Antimicrobial activity against Micrococcus luteus ATCC 10240 at 400 ug after 18 hrs by disc-diffusion method; format: functional; details: ATCC 10240, 18 h, read-out: IZ; outline: as §2
Micrococcus luteus [3] = assay: Antimicrobial activity against Micrococcus luteus ATCC 9341 at 400 ug after 18 hrs by disc-diffusion method; format: functional; details: ATCC 9341, 18 h, read-out: IZ; outline: as §2
Staphylococcus aureus [4] = assay: Antimicrobial activity against Staphylococcus aureus NCTC 4163 after 18 hrs by twofold serial microdilution method; format: functional; details: NCTC 4163, 18 h
[5] = test system: Mycobacterium tuberculosis; assay: Antimycobacterial activity against Mycobacterium tuberculosis H37Rv ATCC 25618; format: functional
Outline: (§3)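 Classical test-tube successive-dilution method in Youmans' modification of Proskauer and Beck liquid medium with 10% bovine serum. Inoculum came from 14-day cultures. DMSO stock was 10 mg/mL, diluted geometrically in medium. Tubes were incubated at 37 °C. Concentrations tested were 3.1, 6.2, 12.5, 25, 50 and 100 µg/ml. MIC is the minimum concentration inhibiting growth relative to compound-free tubes.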

Enterococcus faecalis = assay: Antimicrobial activity against Enterococcus faecalis ATCC 29212 at 400 ug after 18 hrs by disc-diffusion method; format: functional; outline: as §2
[6] = test system: Staphylococcus epidermidis; assay: Antimicrobial activity against Staphylococcus epidermidis ATCC 12228 after 18 hrs by twofold serial microdilution method; format: functional; details: ATCC 12228, 18 h
[7] = test system: Staphylococcus epidermidis; assay: Antimicrobial activity against Staphylococcus epidermidis ATCC 12228 at 400 ug after 18 hrs by disc-diffusion method; format: functional; details: ATCC 12228, 18 h, read-out: IZ; outline: as §2
Coxsackievirus B5 = assay: Antiviral activity against Human coxsackievirus B5 ATCC VR-29 infected in African green monkey Vero 76 cells assessed as reduction of virus-plaque formation after 3 days by crystal violet staining; format: functional, organism-based; details: Enterovirus B, ATCC VR-29, Vero, 72 h; outline: as §1
Bacillus cereus = assay: Antimicrobial activity against Bacillus cereus ATCC 11778 at 400 ug after 18 hrs by disc-diffusion method; format: functional; details: ATCC 11778, 18 h, read-out: IZ; outline: as §2
[8] = test system: Mammalian orthoreovirus 1; assay: Antiviral activity against Reovirus type-1 ATCC VR-214 infected in BHK cells assessed as protection against virus-induced cytopathogenicity after 3 to 4 days by MTT assay; format: functional, cell-based; details: Mammalian orthoreovirus 1, ATCC VR-214, BHK
Outline: (§4)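 Cells seeded in 96-well plates (BHK 5x10^4, MDBK 3x10^4 cells/well), grown overnight to confluence, infected at m.o.i. 0.01 (BHK for Reo-1, MDBK for BVDV); serial compound dilutions in maintenance medium with 0.5% inactivated FBS added after 1 h; viability by MTT after 3–4 days at 37°C; EC50 for 50% protection by linear regression.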

Staphylococcus aureus [9] = assay: Antimicrobial activity against Staphylococcus aureus ATCC 29213 at 400 ug after 18 hrs by disc-diffusion method; format: functional; details: ATCC 29213, 18 h, read-out: IZ; outline: as §2
Staphylococcus aureus [10] = assay: Antimicrobial activity against Staphylococcus aureus ATCC 29213 after 18 hrs by twofold serial microdilution method; format: functional; details: ATCC 29213, 18 h
Vaccinia virus = assay: Antiviral activity against Human Vaccinia virus ATCC VR-1549 infected in African green monkey Vero 76 cells assessed as reduction of virus-plaque formation after 3 days by crystal violet staining; format: functional, organism-based; details: Orthopoxvirus vaccinia, ATCC VR-1549, Vero, 72 h
[11] = Cytotoxicity against African green monkey Vero 76 cells assessed as cell viability after 48 to 96 hrs by crystal violet staining; format: cell-based; details: chlorocebus sabaeus
Staphylococcus aureus [12] = assay: Antimicrobial activity against Staphylococcus aureus ATCC 6538 at 400 ug after 18 hrs by disc-diffusion method; format: functional; details: ATCC 6538, 18 h, read-out: IZ; outline: as §2
[13] = Cytotoxicity against human MT4 cells; format: cell-based
[14] = test system: Human immunodeficiency virus 1; assay: Antiviral activity against HIV1 3B infected in human MT4 cells assessed as protection against virus-induced cytopathogenicity by MTT assay; format: functional, organism-based; details: Human immunodeficiency virus 1, 3B
[15] = Cytotoxicity against bovine MDBK cells assessed as cell viability after 48 to 96 hrs by MTT assay; format: cell-based, Bos taurus; details: cattle
Staphylococcus aureus [16] = assay: Antimicrobial activity against Staphylococcus aureus NCTC 4163 at 400 ug after 18 hrs by disc-diffusion method; format: functional; details: NCTC 4163, 18 h, read-out: IZ; outline: as §2
Proteus vulgaris = assay: Antimicrobial activity against Proteus vulgaris NCTC 4635 at 400 ug after 18 hrs by disc-diffusion method; format: functional; outline: as §2
[17] = test system: Vesicular stomatitis virus; assay: Antiviral activity against Vesicular stomatitis virus ATCC VR 1540 infected in African green monkey Vero 76 cells assessed as reduction of virus-plaque formation after 2 days by crystal violet staining; format: functional, organism-based; details: ATCC VR 1540, Vero, 48 h
[18] = test system: Staphylococcus epidermidis; assay: Antimicrobial activity against Staphylococcus epidermidis ATCC 35984 at 400 ug after 18 hrs by disc-diffusion method; format: functional; details: ATCC 35984, 18 h, read-out: IZ; outline: as §2
Staphylococcus aureus [19] = assay: Antimicrobial activity against Staphylococcus aureus ATCC 6538 after 18 hrs by twofold serial microdilution method; format: functional; details: ATCC 6538, 18 h
Yellow fever virus = assay: Antiviral activity against Yellow fever virus 17D infected in BHK cells assessed as protection against virus-induced cytopathogenicity after 3 to 4 days by MTT assay; format: functional, cell-based
Poliovirus 1 = assay: Antiviral activity against Poliovirus type 1 ATCC VR-1562 infected in African green monkey Vero 76 cells assessed as reduction of virus-plaque formation after 2 days by crystal violet staining; format: functional, organism-based; details: Enterovirus C, ATCC VR-1562, Vero, 48 h
[20] = test system: Mycobacterium tuberculosis; assay: Antimycobacterial activity against drug-sensitive Mycobacterium tuberculosis Spec. 192; format: functional; outline: as §3
Staphylococcus aureus [21] = assay: Antimicrobial activity against Staphylococcus aureus ATCC 25923 at 400 ug after 18 hrs by disc-diffusion method; format: functional; details: ATCC 25923, 18 h, read-out: IZ; outline: as §2
[22] = Cytotoxicity against BHK cells assessed as cell viability after 48 to 96 hrs by MTT assay; format: cell-based, Mesocricetus auratus; details: hamster
[23] = Antiviral activity against Bovine viral diarrhea virus 1-NADL ATCC VR-534 infected in MDBK cells assessed as protection against virus-induced cytopathogenicity after 3 to 4 days by MTT assay; format: functional, cell-based; details: Bovine viral diarrhea virus isolates and strains, ATCC VR-534, MDBK; outline: as §4
Staphylococcus aureus [24] = assay: Antimicrobial activity against Staphylococcus aureus ATCC 25923 after 18 hrs by twofold serial microdilution method; format: functional; details: ATCC 25923, 18 h

SMILES	EC50 (Human alphaherpesvirus 1) [µM]	MIC [1] [µg/mL]	zone of inhibition at 400 µg/disc (Bacillus subtilis) [mm]	inhibition zone (IZ) (Enterococcus hirae)	zone of inhibition at 400 µg/disc (Micrococcus luteus [2]) [mm]	zone of inhibition at 400 µg/disc (Micrococcus luteus [3]) [mm]	MIC (Staphylococcus aureus [4]) [µg/mL]	MIC [5] [µg/mL]	MIC [6] [µg/mL]	zone of inhibition at 400 µg/disc [7] [mm]	EC50 (Coxsackievirus B5) [µM]	zone of inhibition at 400 µg/disc (Bacillus cereus) [mm]	EC50 [8] [µM]	zone of inhibition at 400 µg/disc (Staphylococcus aureus [9]) [mm]	MIC (Staphylococcus aureus [10]) [µg/mL]	EC50 (Vaccinia virus) [µM]	CC50 [11] [µM]	zone of inhibition at 400 µg/disc (Staphylococcus aureus [12]) [mm]	CC50 [13] [µM]	EC50 [14] [µM]	also measured
O=C(NC(=S)Nc1cccc(C(F)(F)F)c1)c1ccccc1	> 100	64 (≈ 197 µM)	17	inactive	19	17	32 (≈ 98.7 µM)	> 100	64 (≈ 197 µM)	17	> 100	14	> 100	17	32 (≈ 98.7 µM)	> 100	> 100	17	> 100	> 100	zone of inhibition at 400 µg/disc (Enterococcus faecalis; ATCC 29212, 18 h, read-out: IZ): 12 mm; CC50 [15]: > 100 µM; zone of inhibition at 400 µg/disc (Staphylococcus aureus [16]): 17 mm; inhibition zone (IZ) (Proteus vulgaris): inactive; EC50 [17]: > 100 µM; zone of inhibition at 400 µg/disc [18]: 16 mm; MIC (Staphylococcus aureus [19]): 32 µg/mL (≈ 98.7 µM); EC50 (Yellow fever virus): > 100 µM; EC50 (Poliovirus 1): > 100 µM; MIC [20]: > 100 µg/mL; zone of inhibition at 400 µg/disc (Staphylococcus aureus [21]): 17 mm; CC50 [22]: > 100 µM; EC50 [23]: > 100 µM; MIC (Staphylococcus aureus [24]): 32 µg/mL (≈ 98.7 µM)
C=C(C)CNC(=S)Nc1cccc(C(F)(F)F)c1	> 100	64 (≈ 233 µM)	16	inactive	16	20	64 (≈ 233 µM)	> 100	64 (≈ 233 µM)	17	> 100	16	> 100	17	64 (≈ 233 µM)	> 100	> 100	18	43	> 43	inhibition zone (IZ) (Enterococcus faecalis): inactive; CC50 [15]: > 100 µM; zone of inhibition at 400 µg/disc (Staphylococcus aureus [16]): 20 mm; inhibition zone (IZ) (Proteus vulgaris): inactive; EC50 [17]: > 100 µM; zone of inhibition at 400 µg/disc [18]: 13 mm; MIC (Staphylococcus aureus [19]): 64 µg/mL (≈ 233 µM); EC50 (Yellow fever virus): > 100 µM; EC50 (Poliovirus 1): > 100 µM; MIC [20]: 100 µg/mL (≈ 365 µM); zone of inhibition at 400 µg/disc (Staphylococcus aureus [21]): 18 mm; CC50 [22]: > 100 µM; EC50 [23]: > 100 µM; MIC (Staphylococcus aureus [24]): 64 µg/mL (≈ 233 µM)
